This is an account of results in ChEMBL document CHEMBL5226368, “1H NMR-Based Biochemometric Analysis of Morus alba Extracts toward a Multipotent Herbal Anti-Infective” (J Nat Prod, 2023).

For data set [1], the system named is A549. Kind of data set: Cytotoxicity against human A549 cells assessed as reduction in cell viability incubated for 72 hrs by WST-8 assay. The class given is toxicity, cell-based. Conditions: a549, 72 h. The essentials: (§1)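 Confluent monolayers in serum-free medium with 0.2 μg/mL trypsin were exposed to six half-log concentrations (maximum 100 μM) for 72 h at 37 °C. WST-8 was added for 2 h and OD read at 450 vs 620 nm (NADH activity). After PBS washes, crystal violet staining was used for viability. At least three assays were run.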
A general note: Tetrazolium dyes change colour on reduction, which living cells bring about.

For data set [2], the system named is Calu-3. The data set can be described thus: Cytotoxicity against human Calu-3 cells assessed as reduction in cell viability incubated for 72 hrs by WST-8 assay. Conditions: calu-3, 72 h. The class given is toxicity, cell-based. Put shortly:
as §1

For data set [3], the system named is Streptococcus pneumoniae. Kind of data set: Antibacterial activity against Streptococcus pneumoniae DSM20566 assessed as inhibition of bacterial growth incubated for 24 hrs by broth microdilution assay. The class given is functional. The essentials: (§2)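 S. pneumoniae was tested by broth microdilution in Todd Hewitt broth with yeast extract. Double-concentrated half-log dilutions (duplicates) were combined 1:1 by volume with inoculum at 2×10^5 CFU/mL, then held 24 h at 37 °C under 5% CO2. MIC was the lowest concentration without visible growth, averaged over three assays. Ampicillin and rifampicin served as references.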

The test system of data set [4] is Streptococcus pneumoniae. The data set can be described thus: Antibacterial activity against Streptococcus pneumoniae D39 assessed as inhibition of bacterial growth incubated for 24 hrs by broth microdilution assay. The class given is functional. The essentials: as §2
In general terms: Dilution methods test growth across graded concentrations, often in twofold steps.

Data set [5] deals with Staphylococcus aureus. Kind of data set: Antibacterial activity against Staphylococcus aureus ATCC43000 assessed as inhibition of bacterial growth incubated for 24 hrs by broth microdilution assay. The class given is functional. Put shortly:
(§3)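 Broth microdilution on S. aureus in brain-heart-infusion broth. Double-concentrated half-log dilutions (duplicates) mixed with an equal volume of bacterial suspension at 2×10^5 CFU/mL. Incubated 24 h at 37 °C, 5% CO2. MIC read as the lowest concentration with no visible growth. Reported as mean MIC of three assays. Ampicillin and rifampicin served as references.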

Data set [6] has as its system Staphylococcus aureus. The data set can be described thus: Antibacterial activity against Staphylococcus aureus ATCC25923 assessed as inhibition of bacterial growth incubated for 24 hrs by broth microdilution assay. The class given is functional. The essentials: as §3
In data set [7] the test system is Influenza A virus. The data set can be described thus: Antiviral activity against Influenza A virus. The class given is functional, organism-based.

Converted amounts (≈) assume the structure as drawn. The source made the active and inactive calls. No cut-off for these calls is given here.

As to `CC(C)=CC[C@]12Oc3cc(O)c([C@H]4C=C(C)C[C@H](c5ccc(O)cc5O)[C@H]4C(=O)c4ccc(O)cc4O)c(O)c3C(=O)[C@@]1(O)Oc1cc(O)ccc12` [SANGGENON C], the Activity result in data set [1] and in data set [2] was “Non-Toxic” in each case. The MIC – broadly, the lowest concentration that inhibits growth of the organism – in data set [3] worked out at 2.08 µM (≈ 1.47 µg/mL); in data set [4], 1.72 µM (≈ 1.22 µg/mL); in data set [5], 3.16 µM (≈ 2.24 µg/mL); in data set [6], 3.16 µM (≈ 2.24 µg/mL).
For `CO[C@H]1/C=C/O[C@@]2(C)Oc3c(C)c(O)c4c(O)c(c(/C=N/N5CCN(C)CC5)c(O)c4c3C2=O)NC(=O)/C(C)=C\C=C\[C@H](C)[C@H](O)[C@@H](C)[C@@H](O)[C@@H](C)[C@H](OC(C)=O)[C@@H]1C` [RIFAMPIN], the values for the MIC in data set [3], in data set [5] and in data set [6] were 0.02 µM (≈ 0.0165 µg/mL), 15.4 µM (≈ 12.7 µg/mL) and 1 µM (≈ 0.823 µg/mL), respectively.
As for `CC(C)=CCCC1=C[C@H](c2c(O)cc3c(c2O)C(=O)C[C@@H](c2ccc(O)cc2O)O3)[C@@H](C(=O)c2ccc(O)cc2O)[C@H](c2ccc(O)cc2O)C1`, the Activity entry in data set [1] and in data set [2] was “Non-Toxic” each time. The MIC in data set [3] amounted to 3.16 µM (≈ 2.2 µg/mL); in data set [4], 3.16 µM (≈ 2.2 µg/mL); in data set [5], 10 µM (≈ 6.95 µg/mL); in data set [6], 10 µM (≈ 6.95 µg/mL).
Regarding `CC1(C)S[C@@H]2[C@H](NC(=O)[C@H](N)c3ccccc3)C(=O)N2[C@H]1C(=O)O` [AMPICILLIN], in data set [4], the MIC came to 0.02 µM (≈ 0.00699 µg/mL).
As to `CC(C)=CCC12Oc3cc(O)c(C4C=C(C)CC(c5ccc(O)cc5O)C4C(=O)c4ccc(O)cc4O)c(O)c3C(=O)C1(O)Oc1cc(O)ccc12` (stereo not drawn), the result in data set [7] was inactive. Further, the Activity entry in data set [1] and in data set [2] was “Non-Toxic” throughout. In addition, the MIC in data set [3] was found to be 3.16 µM (≈ 2.24 µg/mL); in data set [4], 3.16 µM (≈ 2.24 µg/mL); in data set [5], 10 µM (≈ 7.09 µg/mL); in data set [6] it was 10 µM (≈ 7.09 µg/mL).
